Test results: ChEMBL document CHEMBL4004830 (J Med Chem, 2017)

Tests used:
[1] = system: MV4-11; test: Induction of apoptosis in human MV4-11 cells assessed as late apoptotic cells at 5 times GI50 after 24 hrs by annexin V/propidium iodide staining based flow cytometry (reference value: 4.87%); assay type: functional
[2] = system: MV4-11; test: Induction of apoptosis in human MV4-11 cells assessed as viable cells at 10 times GI50 after 24 hrs by annexin V/propidium iodide staining based flow cytometry (reference value: 93.05%); assay type: functional
[3] = system: MV4-11; test: Cell cycle arrest in human MV4-11 cells assessed as accumulation at G1 phase at 10 times GI50 after 24 hrs by propidium iodide staining based flow cytometry (reference value: 58.99%); assay type: functional
Outline: (§1)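 MV4-11 cells were treated with increasing concentrations for 24 h. Cells were then harvested, fixed and stained with propidium iodide before flow cytometric cell cycle analysis.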

[4] = system: MV4-11; test: Cell cycle arrest in human MV4-11 cells assessed as accumulation at S phase at GI50 after 24 hrs by propidium iodide staining based flow cytometry (reference value: 21.97%); assay type: functional; outline: as §1
[5] = system: MV4-11; test: Induction of apoptosis in human MV4-11 cells assessed as necrotic cells at GI50 after 24 hrs by annexin V/propidium iodide staining based flow cytometry (reference value: 0.06%); assay type: functional
[6] = system: MV4-11; test: Induction of apoptosis in human MV4-11 cells assessed as late apoptotic cells at GI50 after 24 hrs by annexin V/propidium iodide staining based flow cytometry (reference value: 4.87%); assay type: functional
[7] = system: MV4-11; test: Cell cycle arrest in human MV4-11 cells assessed as accumulation at G2/M phase at 10 times GI50 after 24 hrs by propidium iodide staining based flow cytometry (reference value: 18.11%); assay type: functional; outline: as §1
[8] = system: MV4-11; test: Cell cycle arrest in human MV4-11 cells assessed as accumulation at sub-G1 phase at GI50 after 24 hrs by propidium iodide staining based flow cytometry (reference value: 0.91%); assay type: functional; outline: as §1
[9] = system: MV4-11; test: Induction of apoptosis in human MV4-11 cells assessed as viable cells at 5 times GI50 after 24 hrs by annexin V/propidium iodide staining based flow cytometry (reference value: 93.05%); assay type: functional
[10] = system: MV4-11; test: Cell cycle arrest in human MV4-11 cells assessed as accumulation at sub-G1 phase at 10 times GI50 after 24 hrs by propidium iodide staining based flow cytometry (reference value: 0.91%); assay type: functional; outline: as §1
[11] = system: MV4-11; test: Cell cycle arrest in human MV4-11 cells assessed as accumulation at G1 phase at 5 times GI50 after 24 hrs by propidium iodide staining based flow cytometry (reference value: 58.99%); assay type: functional; outline: as §1
[12] = system: MV4-11; test: Cell cycle arrest in human MV4-11 cells assessed as accumulation at G2/M phase at GI50 after 24 hrs by propidium iodide staining based flow cytometry (reference value: 18.11%); assay type: functional; outline: as §1
[13] = Growth inhibition of nontransformed human BPH1 cells after 72 hrs by resazurin or MTT assay; assay type: cell-based; details: BPH-1 cells (nontransformed)
[14] = system: MV4-11; test: Induction of apoptosis in human MV4-11 cells assessed as necrotic cells at 5 times GI50 after 24 hrs by annexin V/propidium iodide staining based flow cytometry (reference value: 0.06%); assay type: functional
[15] = system: MDA-MB-468; test: Growth inhibition of human MDA-MB-468 cells after 72 hrs by resazurin or MTT assay; assay type: functional; details: MDA-MB-468, 72 h
[16] = system: MV4-11; test: Induction of apoptosis in human MV4-11 cells assessed as late apoptotic cells at 10 times GI50 after 24 hrs by annexin V/propidium iodide staining based flow cytometry (reference value: 4.87%); assay type: functional
[17] = system: MV4-11; test: Cell cycle arrest in human MV4-11 cells assessed as accumulation at G1 phase at GI50 after 24 hrs by propidium iodide staining based flow cytometry (reference value: 58.99%); assay type: functional; outline: as §1
[18] = Growth inhibition of human M238 cells after 72 hrs by resazurin or MTT assay; assay type: functional; details: M238, 72 h
[19] = system: MV4-11; test: Cell cycle arrest in human MV4-11 cells assessed as accumulation at G2/M phase at 5 times GI50 after 24 hrs by propidium iodide staining based flow cytometry (reference value: 18.11%); assay type: functional; outline: as §1
[20] = Growth inhibition of human MRC5 cells after 72 hrs by resazurin or MTT assay; assay type: cell-based
[21] = system: MV4-11; test: Induction of apoptosis in human MV4-11 cells assessed as early apoptotic cells at 5 times GI50 after 24 hrs by annexin V/propidium iodide staining based flow cytometry (reference value: 2.01%); assay type: functional
[22] = system: MV4-11; test: Induction of apoptosis in human MV4-11 cells assessed as early apoptotic cells at 10 times GI50 after 24 hrs by annexin V/propidium iodide staining based flow cytometry (reference value: 2.01%); assay type: functional
[23] = system: MV4-11; test: Induction of apoptosis in human MV4-11 cells assessed as viable cells at GI50 after 24 hrs by annexin V/propidium iodide staining based flow cytometry (reference value: 93.05%); assay type: functional
[24] = system: MOLM-13; test: Growth inhibition of human MOLM13 cells after 72 hrs by resazurin or MTT assay; assay type: functional; details: MOLM-13, 72 h
[25] = system: MV4-11; test: Induction of apoptosis in human MV4-11 cells assessed as early apoptotic cells at GI50 after 24 hrs by annexin V/propidium iodide staining based flow cytometry (reference value: 2.01%); assay type: functional
[26] = system: MDA-MB-453; test: Growth inhibition of human MDA-MB-453 cells after 72 hrs by MTT assay; assay type: functional; details: MDA-MB-453, 72 h
Outline: (§2)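 72 h antiproliferation assay, resazurin read-out for MV4-11 and MTT read-out for MDA-MB-453; values from at least two replicates.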

[27] = system: DU-145; test: Growth inhibition of human DU145 cells after 72 hrs by resazurin or MTT assay; assay type: functional; details: DU-145, 72 h
[28] = system: MV4-11; test: Induction of apoptosis in human MV4-11 cells assessed as necrotic cells at 10 times GI50 after 24 hrs by annexin V/propidium iodide staining based flow cytometry (reference value: 0.06%); assay type: functional
[29] = Growth inhibition of human M249 cells after 72 hrs by resazurin or MTT assay; assay type: functional; details: M249, 72 h
[30] = Growth inhibition of human M229 cells after 72 hrs by resazurin or MTT assay; assay type: functional; details: M229, 72 h
[31] = system: MV4-11; test: Cell cycle arrest in human MV4-11 cells assessed as accumulation at S phase at 10 times GI50 after 24 hrs by propidium iodide staining based flow cytometry (reference value: 21.97%); assay type: functional; outline: as §1
[32] = system: PC-3; test: Growth inhibition of human PC3 cells after 72 hrs by resazurin or MTT assay; assay type: functional; details: PC-3, 72 h
[33] = system: MV4-11; test: Growth inhibition of human MV4-11 cells after 72 hrs by resazurin assay; assay type: functional; details: MV4-11, 72 h; outline: as §2
[34] = system: A2780; test: Growth inhibition of human A2780 cells after 72 hrs by resazurin or MTT assay; assay type: functional; details: A2780, 72 h
[35] = system: NB-4; test: Growth inhibition of human NB4 cells after 72 hrs by resazurin or MTT assay; assay type: functional; details: NB-4, 72 h
[36] = Growth inhibition of human M249R cells after 72 hrs by resazurin or MTT assay; assay type: functional; details: M249, 72 h
[37] = system: MCF7; test: Growth inhibition of human MCF7 cells after 72 hrs by resazurin or MTT assay; assay type: functional; details: MCF7, 72 h
[38] = system: MV4-11; test: Cell cycle arrest in human MV4-11 cells assessed as accumulation at S phase at 5 times GI50 after 24 hrs by propidium iodide staining based flow cytometry (reference value: 21.97%); assay type: functional; outline: as §1
[39] = system: LNCaP C4-2B; test: Growth inhibition of human C4-2B cells after 72 hrs by resazurin or MTT assay; assay type: functional

Row | SMILES | Activity [1] [%] | Activity [2] [%] | Activity [3] [%] | Activity [4] [%] | Activity [5] [%] | Activity [6] [%] | Activity [7] [%] | Activity [8] [%] | Activity [9] [%] | Activity [10] [%] | Activity [11] [%] | Activity [12] [%] | GI50 at 72 h [13] [nM] | Activity [14] [%] | GI50 [15] [nM] | Activity [16] [%] | Activity [17] [%] | GI50 [18] [nM] | Activity [19] [%] | GI50 at 72 h [20] [nM] | other results
1 | CC(=O)c1c(C)c2cnc(Nc3ccc(N4CCNCC4)cn3)nc2n(C2CCCC2)c1=O [PALBOCICLIB] | 7.16 | 89.91 | 89.5 | 12.18 | 0.17 | 6.28 | 4.12 | 1.32 | 90.49 | 1.72 | 88.99 | 11.49 | 7440 | 0.21 | 5960 | 7.65 | 75.13 | 1970 | 4.13 | > 10000 | Activity [21]: 2.14%; Activity [22]: 2.31%; Activity [23]: 90.99%; GI50 [24]: 62 nM; Activity [25]: 2.54%; GI50 [26]: 326 nM; GI50 [27]: 5790 nM; Activity [28]: 0.12%; GI50 [29]: 1990 nM; GI50 [30]: 1220 nM; Activity [31]: 4.67%; GI50 [32]: 71 nM; GI50 [33]: 50 nM; GI50 [34]: 32 nM; GI50 [35]: 66 nM; GI50 [36]: 2960 nM; GI50 [37]: 557 nM; Activity [38]: 5.07%; GI50 [39]: 4150 nM
2 | Cc1nc(NC2CCCC2)sc1-c1ccnc(Nc2ccc(N3CCOCC3)cn2)n1 | 7.03 | 89.53 | 81.18 | 17.77 | 0.06 | 4.9 | 5.75 | 3.43 | 90.43 | 2.6 | 71.66 | 15.3 | > 10000 | 0.16 | > 10000 | 7.27 | 63.57 | 2200 | 10.91 | > 10000 | Activity [21]: 2.37%; Activity [22]: 2.83%; Activity [23]: 92.71%; GI50 [24]: 385 nM; Activity [25]: 2.33%; GI50 [26]: 3680 nM; GI50 [27]: > 10000 nM; Activity [28]: 0.35%; GI50 [29]: 82 nM; GI50 [30]: 150 nM; Activity [31]: 10.53%; GI50 [32]: 150 nM; GI50 [33]: 209 nM; GI50 [34]: 58 nM; GI50 [35]: 681 nM; GI50 [36]: 38 nM; GI50 [37]: 1890 nM; Activity [38]: 13.85%; GI50 [39]: > 10000 nM
